Experimental data collected from several papers.
Lines come from different studies, so protocols differ.
Target: Interleukin-1 receptor-associated kinase 4 (IRAK4, Homo sapiens, UniProt Q9NWZ3)
Sequence (Q9NWZ3 1-460, as in one of the studies): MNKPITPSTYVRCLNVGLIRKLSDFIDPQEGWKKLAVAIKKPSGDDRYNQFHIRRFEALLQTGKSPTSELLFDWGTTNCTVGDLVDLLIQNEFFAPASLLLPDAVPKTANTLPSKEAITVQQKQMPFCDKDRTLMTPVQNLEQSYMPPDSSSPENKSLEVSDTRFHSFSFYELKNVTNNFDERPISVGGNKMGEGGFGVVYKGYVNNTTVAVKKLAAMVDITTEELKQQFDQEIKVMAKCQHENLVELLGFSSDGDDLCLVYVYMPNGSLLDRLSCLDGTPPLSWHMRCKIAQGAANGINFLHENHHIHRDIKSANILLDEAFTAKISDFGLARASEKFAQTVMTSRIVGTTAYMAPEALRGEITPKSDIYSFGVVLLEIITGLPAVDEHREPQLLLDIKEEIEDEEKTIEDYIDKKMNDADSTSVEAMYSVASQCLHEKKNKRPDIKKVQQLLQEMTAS

| Structure (SMILES) | test | conditions | endpoint | result |
| --- | --- | --- | --- | --- |
| CN1CCN(C(=O)c2ccc(NC(=O)Nc3ccc(N(C)c4ccnc(Nc5ccc(CS(C)(=O)=O)cc5)n4)cc3)cc2)CC1 | binding | 1 µM | remaining binding | 52% |
| CC#CC(=O)N1CCC[C@H]1c1nc(-c2ccc(C(=O)Nc3ccccn3)cc2)c2c(N)nccn12 | enzyme activity, inhibitor | 1 µM | inhibition | 16% |
| C1=C/COCc2cc(ccc2OCCN2CCCC2)Nc2nccc(n2)-c2cccc(c2)COC/1 | cell-free assay | 0.1 µM | remaining signal | 56% |
| Cc1ccc(NC(=O)c2ccnc(C(F)(F)F)c2)cc1-c1cc(OCCO)nc(N2CCOCC2)c1 | binding | 1 µM | remaining binding | 100% |
| CCCCC(=O)Nc1ccc(-c2ccc3ncn(CCC)c(=O)c3c2)cn1 | binding, competition with immobilised ligand | 0.5 µM | remaining binding | 93% |
| CS(=O)(=O)c1ccccc1Nc1nc(Nc2ccnc(CO)c2)ncc1Cl | enzyme activity, inhibitor, radiometric | 1 µM | remaining activity | 13.4% |
| Cc1cc(O)c(-c2ccc([C@@H](C)CN(C)C)cc2)c2c1[nH]c(=O)c1sccc12 | enzyme activity, inhibitor | 0.1 µM | inhibition | 1.9% |
| C#Cc1cnc(Nc2ccc(CO)nc2)nc1Nc1ccccc1S(C)(=O)=NC#N (centres unmarked) | enzyme activity, inhibitor, radiometric | 1 µM | remaining activity | 0.79% |
| C#Cc1cc(-c2cc(Nc3nc(N[C@@H](C)c4ccc(F)cn4)ncc3Cl)n[nH]2)ccc1C=O | enzyme activity, inhibitor | 0.2 µM | inhibition | 10.1% |
| CS(=O)(=NC#N)c1ccccc1Nc1nc(Nc2ccc(CO)nc2)ncc1Cl (centres unmarked) | enzyme activity, inhibitor, radiometric | 1 µM | remaining activity | 3.01% |
| C=CC(=O)N1CCC[C@@H](n2nc(-c3ccc(Oc4ccccc4)cc3)c3c(N)ncnc32)C1 | enzyme activity, inhibitor | 1 µM | inhibition | 22% |
